Assay results gathered from unrelated publications.
Protocols differ between the studies behind these lines.
Read-out: cell growth or viability

SMILES	cell line	technique	time	IC50
Cc1nc(Nc2ncc(C(=O)Nc3c(C)cccc3Cl)s2)cc(N2CCN(CCO)CC2)n1	BXPC-3	MTT	–	0.046 µM
CN(C)CCCN1c2ccccc2Sc2ccc(Cl)cc21	human Hepatocyte	–	–	26 µM
CCC[C@H](Nc1nc(-c2ccc(NC(=O)NCC)c(OC)c2)ncc1C)c1cccnc1	BXPC-3	fluorescence	72 h	0.0371 µM
Cc1cnc(NC2CCOCC2)nc1-n1cnc(C(=O)NC(CN)c2cc(F)cc(Cl)c2)c1 (centres unmarked)	U-2973	MTS	–	0.3 µM
C=C(C)C(=O)Nc1ccc(-c2c(-c3ccc(Oc4nccc(C)n4)c(F)c3)c3c(N)ncnc3n2C)cc1	MFE-296	ATP luminescence	96 h	0.00996 µM
Cc1nc(-c2cn3c(n2)-c2ccc(-c4cnn(C(C)(C)C(N)=O)c4)cc2OCC3)n(C(C)C)n1	SW48	ATP luminescence	96 h	0.0215 µM
CNc1ncc2cc(-c3ccc(-c4cccc(C)n4)cc3Cl)c(=O)n(C[C@H]3OC[C@H](N)CO3)c2n1	BXPC-3	MTT	24 h	20.3 µM
Cc1nc(NC(=O)N2CCC[C@H]2C(N)=O)sc1-c1ccnc(C(C)(C)C(F)(F)F)c1	SW48	ATP luminescence	96 h	0.154 µM
CC(C)C[C@H](NC(=O)[C@H](Cc1ccccc1)NC(=O)c1cnccn1)B(O)O	BEN	ATP luminescence	–	0.068 µM
C=C(C)[C@@H]1CC[C@]2(C(=O)O)CC[C@]3(C)[C@H](CC[C@@H]4[C@@]5(C)CC[C@H](O)C(C)(C)[C@@H]5CC[C@]43C)[C@@H]12	DLD-1	–	48 h	20 µM
Cc1ccc2[nH]c(=O)c3cc(C(=O)NCCCN(C)Cc4ccccc4)sc3c2c1	BXPC-3	MTT	24 h	10.1 µM
COc1cccc2c1C(=O)c1c(O)c3c(c(O)c1C2=O)C[C@@](O)(C(=O)CO)C[C@@H]3O[C@H]1C[C@H](N)[C@H](O)[C@H](C)O1	SK-MEL	neutral red	48 h	0.7 µg/mL
CC[C@]1(O)C[C@H]2CN(CCc3c([nH]c4ccccc34)[C@@](C(=O)OC)(c3cc4c(cc3OC)N(C=O)[C@H]3[C@@](O)(C(=O)OC)[C@H](OC(C)=O)[C@]5(CC)C=CCN6CC[C@]43[C@@H]65)C2)C1	BXPC-3	fluorescence	72 h	0.002 µM
COc1cc(Nc2nccc(-c3cnn4nc(OC)ccc34)n2)cc(C(F)(F)F)c1	NCI-H838	ATP luminescence	–	0.47 µM
